Results published in ChEMBL document CHEMBL1154864, “Oblongolides from the endophytic fungus Phomopsis sp. BCC 9789” (J Nat Prod, 2010).
pIC50: −log10 of the molar value. ≈ marks a conversion by molar mass, not a printed value.

Assays:
[1] = system: Mycobacterium tuberculosis; assay: Antituberculosis activity against Mycobacterium tuberculosis H37Ra after 4 days by Alamar blue assay; format: functional; conditions: 96 h
Outline: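 Microplate resazurin (Alamar Blue) growth-inhibition assay against M. tuberculosis H37Ra; MIC taken as the lowest concentration giving ≥90% growth inhibition.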

KB = assay: Cytotoxicity against human KB cells by SRB assay; format: functional, cell-based
Outline: (§1)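 Colorimetric cytotoxicity assay run on oral human epidermal carcinoma (KB), human breast cancer (BC), human small-cell lung cancer (NCI-H187) and African green monkey kidney fibroblast (Vero) cells. IC50 values are reported in µM.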

[2] = Cytotoxicity against human BC cells by SRB assay; format: functional, cell-based; outline: as §1
NCI-H187 = assay: Cytotoxicity against human NCI-H187 cells by SRB assay; format: functional, cell-based; outline: as §1
Vero = assay: Cytotoxicity against African green monkey Vero cells by SRB assay; format: cell-based; conditions: Chlorocebus sabaeus; outline: as §1
Human alphaherpesvirus 1 = assay: Antiviral activity against Herpes simplex virus type 1; format: functional, organism-based
Outline: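 HSV-1 antiviral activity read out by a colorimetric method, with IC50 values in µM.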

SMILES	MIC [1]	pIC50 (KB)	pIC50 [2]	pIC50 (NCI-H187)	pIC50 (Vero)	pIC50 (Human alphaherpesvirus 1)
C[C@H]1CC[C@H]2[C@@H](C=C[C@@H]3[C@@H](O)O[C@@H](CO)C(=O)[C@@]32C)C1	> 178 µM	< 4.15	< 4.15	< 4.15	< 3.75	
Cc1ccc(O)c2c1C[C@@H](C)OC2=O	> 260 µM	< 3.98	< 3.98	< 3.98	< 3.59	
Nc1nc2c(ncn2COCCO)c(=O)[nH]1 [ACYCLOVIR]						4.89
COc1cccc2c1C(=O)c1c(O)c3c(c(O)c1C2=O)C[C@@](O)(C(=O)CO)C[C@@H]3O[C@H]1C[C@H](N)[C@H](O)[C@H](C)O1 [DOXORUBICIN]		6.62		7.10		
Cc1c2ccncc2c(C)c2c1[nH]c1ccccc12 [ELLIPTECINE]					5.76	
NNC(=O)c1ccncc1 [ISONIAZID]	0.36 µM (≈ 0.0494 µg/mL)					
C[C@H]1CC[C@H]2[C@@H](C=C[C@]3(O)COC(=O)[C@]23C)C1 [OBLONGOLIDE C]	> 212 µM	< 4.07	< 4.07	< 4.07	< 3.67	
C[C@H]1CC[C@H]2[C@H](C1)[C@@H]1O[C@@H]1[C@@H]1COC(=O)[C@]21C [OBLONGOLIDE Q]	> 212 µM	< 4.07	< 4.07	< 4.07	< 3.67	
C[C@H]1CC[C@H]2[C@@H](C=C[C@@H]3CO[C@](C)(O)C(=O)[C@@]32C)C1 [OBLONGOLIDE T]	> 189 µM	< 4.12	< 4.12	< 4.12	< 3.72	
C[C@H]1CC[C@H]2[C@@H](C=C[C@@H]3COC(=O)[C@@](O)(CO)[C@@]32C)C1 [OBLONGOLIDE W1]	178 µM (≈ 49.9 µg/mL)	< 4.15	< 4.15	< 4.15	< 3.75	
C[C@H]1CC[C@H]2[C@@H](C=C[C@@H]3COC(=O)[C@](O)(CO)[C@@]32C)C1 [OBLONGOLIDE W2]	> 178 µM	< 4.15	< 4.15	< 4.15	< 3.75	
C[C@H]1CC[C@H]2[C@@H](C=C[C@@H]3CO[C@@](O)(CO)C(=O)[C@@]32C)C1 [OBLONGOLIDE X]	> 178 µM	< 4.15	< 4.15	< 4.15	4.02	
CO[C@]1(C(C)=O)OC[C@H]2C=C[C@H]3C[C@@H](C)CC[C@@H]3[C@]21C [OBLONGOLIDE Y]	> 180 µM	< 4.14	4.32	< 4.14	< 3.74	
CC(=O)[C@@]1(OCCc2ccccc2)OC[C@H]2C=C[C@H]3C[C@@H](C)CC[C@@H]3[C@]21C [OBLONGOLIDE Z]	> 136 µM	4.43	4.59	4.49	4.22	
C[C@H]1CC[C@H]2[C@@H](C=C[C@@H]3COC(=O)[C@@]32C)C1 [OBLONGOLIDE]	227 µM (≈ 50 µg/mL)	< 4.04	< 4.04	< 4.04	< 3.64	
